In general, logD refers to lipophilicity at a set pH, counting ionised and neutral species.

The species entered for series [1] is Mus musculus. As to the kind of experiment: Binding affinity to myelin sheath in Plp-Akt-DD transgenic mouse corpus callosum at 10 uM after 20 mins. To be noted: tested as the 11C-labelled form. Format: tissue-based.
Series [2] concerns Mus musculus. As to the kind of experiment: In vivo binding affinity to myelin sheath in Plp-Akt-DD transgenic mouse corpus callosum at 25 mg/kg, iv after 30 mins by fluorescent microscopic analysis. Type of series: functional, organism-based. The arrangement: dose 25 mg/kg. To be noted: tested as the 11C-labelled form. The essentials:
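Anesthetized Plp-Akt-DD mice and control littermates received MeDAS, 25 mg/kg (about 0.5 mg), by tail vein. After 30 min they were perfused with saline and then 4% PFA. Brains were postfixed overnight, cryoprotected in 30% sucrose and cut into 10 μm cryosections. Sections were imaged directly by fluorescence microscopy, with Black-Gold staining done for comparison.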

Series [3] is filed under the species Mus musculus. As to the kind of experiment: Binding affinity to myelin sheath in Plp-Akt-DD transgenic mouse corpus callosum by fluorescence assay. Type of series: tissue-based. The essentials: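 Perfusion-fixed (4% PFA) brains from Plp-Akt-DD mice and wild-type SWR/J littermates (5 months old) were cut into 10 μm coronal cryosections and stained in vitro with 10 μM MeDAS. Fluorescence was imaged in the corpus callosum from the midline to below the apex of the cingulum, 8 images per mouse, 20× objective. Images were thresholded against Black-Gold reactivity and intensity was expressed relative to WT set at 100. n = 4, unpaired Student's t-test.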

The test system of series [4] is Brain. As to the kind of experiment: Biodistribution in Swiss-Webster mouse brain at 3.7 MBq, iv after 30 mins. Type of series: ADME, organism-based. Particulars: in vivo, 0.5 h. The essentials: (§1)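 [11C]MeDAS, up to 3.7 MBq (100 μCi), was injected into the tail vein of Swiss-Webster mice (20-25 g). Brains were removed at 5, 30 and 60 min, weighed and gamma-counted. Decay-corrected uptake is given as %ID/organ, n = 3, mean ± SD.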

The test system of series [5] is Intestine. As to the kind of experiment: Biodistribution in Swiss-Webster mouse intestine at 3.7 MBq, iv after 5 mins. Type of series: ADME, organism-based. To be noted: in vivo. The essentials: (§2)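 About 3.7 MBq (100 μCi) of [11C]MeDAS was given by tail vein to Swiss-Webster mice, which were euthanized by cardiac excision at 5, 30 and 60 min. Heart, liver, spleen, lung, kidney, stomach and intestine were removed and counted in an automatic gamma well-counter. Results are %ID/organ, n = 3, mean ± SD.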

The subject of series [6] is Lung. As to the kind of experiment: Biodistribution in Swiss-Webster mouse lung at 3.7 MBq, iv after 30 mins. Type of series: ADME, organism-based. Particulars: in vivo, 0.5 h. The essentials:
as §2

Series [7] has as its system Brain. As to the kind of experiment: Drug uptake in Swiss-Webster mouse brain at 111 MBq, iv after 20 mins by autoradiography. Format: ADME, organism-based. Particulars: in vivo.
Series [8] in a line: Drug uptake in Swiss-Webster mouse corpus callosum at 111 MBq, iv after 20 mins by magnetic resonance imaging analysis. Format: ADME, organism-based. Particulars: in vivo.
Series [9] concerns Liver. As to the kind of experiment: Biodistribution in Swiss-Webster mouse liver at 3.7 MBq, iv after 5 mins. To be noted: in vivo. Format: ADME, organism-based. The essentials:
as §2

The test system of series [10] is Kidney. As to the kind of experiment: Biodistribution in Swiss-Webster mouse kidney at 3.7 MBq, iv after 60 mins. Type of series: ADME, organism-based. Particulars: in vivo, 1 h. The essentials: as §2
Series [11] relates to Lung. As to the kind of experiment: Biodistribution in Swiss-Webster mouse lung at 3.7 MBq, iv after 5 mins. Format: ADME, organism-based. Particulars: in vivo. The essentials: as §2
Series [12] relates to Spleen. As to the kind of experiment: Biodistribution in Swiss-Webster mouse spleen at 3.7 MBq, iv after 60 mins. Format: ADME, organism-based. Particulars: in vivo, 1 h. The essentials:
as §2

Series [13] relates to Heart. As to the kind of experiment: Biodistribution in Swiss-Webster mouse heart at 3.7 MBq, iv after 30 mins. Type of series: ADME, organism-based. To be noted: in vivo, 0.5 h. The essentials:
as §2

Series [14] relates to Stomach. As to the kind of experiment: Biodistribution in Swiss-Webster mouse stomach at 3.7 MBq, iv after 5 mins. To be noted: in vivo. Type of series: ADME, organism-based. The essentials: as §2
Series [15] concerns Brain. As to the kind of experiment: Drug uptake in Plp-Akt-DD transgenic mouse brain at 7.4 MBq, iv after 90 mins by microPET imaging analysis. To be noted: in vivo, 1.5 h.
Series [16] can be described thus: Octanol-water partition coefficient, log P of the compound at pH 7.4. Type of series: physicochemical. The essentials: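 [11C]MeDAS (about 500,000 cpm, >98% radiochemical purity) was partitioned between n-octanol and phosphate buffer (pH 7.40) by vortexing 3 min at room temperature, then centrifuged at 3500 rpm for 5 min. The octanol layer was re-partitioned until values were consistent. logP = log of cpm/g octanol over cpm/g buffer, in triplicate.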

Series [17] relates to Brain. As to the kind of experiment: Biodistribution in Swiss-Webster mouse brain at 3.7 MBq, iv after 5 mins. Format: ADME, organism-based. Particulars: in vivo. The essentials: as §1
The test system of series [18] is Kidney. As to the kind of experiment: Biodistribution in Swiss-Webster mouse kidney at 3.7 MBq, iv after 5 mins. Type of series: ADME, organism-based. Particulars: in vivo. The essentials: as §2
The test system of series [19] is Spleen. As to the kind of experiment: Biodistribution in Swiss-Webster mouse spleen at 3.7 MBq, iv after 30 mins. To be noted: in vivo, 0.5 h. Type of series: ADME, organism-based. The essentials: as §2
The subject of series [20] is Heart. As to the kind of experiment: Biodistribution in Swiss-Webster mouse heart at 3.7 MBq, iv after 60 mins. Format: ADME, organism-based. To be noted: in vivo, 1 h. The essentials: as §2
Series [21] relates to Heart. As to the kind of experiment: Biodistribution in Swiss-Webster mouse heart at 3.7 MBq, iv after 5 mins. Type of series: ADME, organism-based. To be noted: in vivo. The essentials:
as §2

The subject of series [22] is Liver. As to the kind of experiment: Biodistribution in Swiss-Webster mouse liver at 3.7 MBq, iv after 60 mins. Type of series: ADME, organism-based. To be noted: in vivo, 1 h. The essentials:
as §2

In series [23] the test system is Brain. As to the kind of experiment: Biodistribution in Swiss-Webster mouse brain at 3.7 MBq, iv after 60 mins. Type of series: ADME, organism-based. Particulars: in vivo, 1 h. The essentials: as §1
For series [24], the system named is Stomach. As to the kind of experiment: Biodistribution in Swiss-Webster mouse stomach at 3.7 MBq, iv after 60 mins. Type of series: ADME, organism-based. To be noted: in vivo, 1 h. The essentials:
as §2

Series [25] concerns Intestine. As to the kind of experiment: Biodistribution in Swiss-Webster mouse intestine at 3.7 MBq, iv after 30 mins. Particulars: in vivo, 0.5 h. Format: ADME, organism-based. The essentials: as §2
The subject of series [26] is Liver. As to the kind of experiment: Biodistribution in Swiss-Webster mouse liver at 3.7 MBq, iv after 30 mins. Format: ADME, organism-based. Particulars: in vivo, 0.5 h. The essentials:
as §2

Series [27] concerns Spleen. As to the kind of experiment: Biodistribution in Swiss-Webster mouse spleen at 3.7 MBq, iv after 5 mins. Format: ADME, organism-based. To be noted: in vivo. The essentials: as §2
Series [28] in a line: Drug uptake in Swiss-Webster mouse corpus callosum at 111 MBq, iv after 20 mins by magnetic resonance imaging analysis in presence of BDB. Particulars: in vivo. Format: ADME, organism-based.
The nature of series [29]: Drug uptake in Swiss-Webster mouse corpus callosum at 111 MBq, iv. Particulars: in vivo.
Series [30] can be described thus: Drug uptake in Plp-Akt-DD transgenic mouse corpus callosum 7.4 MBq, iv after 90 mins by microPET imaging analysis. To be noted: in vivo, 1.5 h.
Series [31] concerns Lung. As to the kind of experiment: Biodistribution in Swiss-Webster mouse lung at 3.7 MBq, iv after 60 mins. Type of series: ADME, organism-based. Particulars: in vivo, 1 h. The essentials:
as §2

Series [32] deals with Stomach. As to the kind of experiment: Biodistribution in Swiss-Webster mouse stomach at 3.7 MBq, iv after 30 mins. Type of series: ADME, organism-based. To be noted: in vivo, 0.5 h. The essentials: as §2
In series [33] the test system is Kidney. As to the kind of experiment: Biodistribution in Swiss-Webster mouse kidney at 3.7 MBq, iv after 30 mins. Particulars: in vivo, 0.5 h. Type of series: ADME, organism-based. The essentials: as §2
Series [34] deals with Intestine. As to the kind of experiment: Biodistribution in Swiss-Webster mouse intestine at 3.7 MBq, iv after 60 mins. Format: ADME, organism-based. Particulars: in vivo, 1 h. The essentials: as §2

Active and inactive are the calls of the source.

For the compound `CNc1ccc(/C=C/c2ccc(N)cc2)cc1`, the Drug uptake entry in the series listed under Mus musculus [1], in the series with Mus musculus [2] and in the series listed under Mus musculus [3] was “Active” throughout.

Consider `[11CH3]Nc1ccc(/C=C/c2ccc(N)cc2)cc1`, for which the Drug uptake in the series with Brain [4] is reported as 1.05 %ID; in the series on Intestine [5], 0.42 %ID; in the series on Lung [6], 0.76 %ID; with Brain [7], “Active”; in series [8] it was “Active”; with Liver [9], 15.86 %ID. Also, the Drug uptake was 1.78 %ID in the series on Kidney [10]; 0.85 %ID in the series on Lung [11]; 0.9 %ID in the series on Spleen [12]; 0.33 %ID with Heart [13]; 1 %ID in the series with Stomach [14]; “Active” in the series with Brain [15]. Moreover, the Drug uptake in the series on Brain [17] came out at 2.56 %ID; with Kidney [18] it was 2.69 %ID; in the series on Spleen [19] it was 0.39 %ID; in the series on Heart [20], 0.75 %ID; in the series on Heart [21], 0.4 %ID; in the series with Liver [22], 7.75 %ID. Moreover, the Drug uptake with Brain [23] is on record as 1.37 %ID; in the series with Stomach [24], 1.21 %ID; in the series on Intestine [25], 0.65 %ID; in the series with Liver [26] it was 10.83 %ID; with Spleen [27] it was 0.28 %ID; in [28], “Not Active”. The Drug uptake result in [29] is “Active”; in [30] it was “Active”; with Lung [31] it was 1.2 %ID; with Stomach [32], 0.67 %ID; in the series with Kidney [33], 2 %ID; in the series on Intestine [34] it was 1.74 %ID. The compound also showed a logD in series [16] of 2.25.

Values taken from ChEMBL document CHEMBL1629437, “A novel PET marker for in vivo quantification of myelination” (Bioorg Med Chem, 2010).
